From ChEMBL document CHEMBL3352420, “Discovery of 2-pyridylureas as glucokinase activators” (J Med Chem, 2014)
Values after ≈ are worked out from the molar mass of the structure shown.

Columns and labels:
[1] = molecular target: T1, Hexokinase-4 (Homo sapiens, UniProt P35557); assay: Activation of purified human glucokinase isoform 3 (13 to 466 aa) using 5 mM glucose by spectrophotometry in presence of NAD+ and glucose 6-phosphate dehydrogenase in presence of 4% HSA
T1 sequence (P35557 whole entry): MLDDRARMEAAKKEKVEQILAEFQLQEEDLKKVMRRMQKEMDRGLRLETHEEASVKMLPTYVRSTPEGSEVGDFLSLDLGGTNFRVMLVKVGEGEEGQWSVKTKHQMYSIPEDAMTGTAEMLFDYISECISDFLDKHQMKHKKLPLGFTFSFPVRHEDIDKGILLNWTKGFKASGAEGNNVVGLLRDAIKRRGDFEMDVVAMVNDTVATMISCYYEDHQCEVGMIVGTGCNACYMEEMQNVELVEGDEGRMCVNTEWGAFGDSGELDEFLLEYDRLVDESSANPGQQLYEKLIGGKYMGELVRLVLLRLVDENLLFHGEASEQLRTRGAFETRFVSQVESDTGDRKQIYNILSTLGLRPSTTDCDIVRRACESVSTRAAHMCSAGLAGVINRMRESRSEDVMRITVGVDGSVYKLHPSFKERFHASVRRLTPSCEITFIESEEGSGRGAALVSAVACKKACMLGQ

[2] = molecular target: T1, Hexokinase-4; assay: Activation of purified human glucokinase isoform 3 (13 to 466 aa) using 5 mM glucose by spectrophotometry in presence of NAD+ and glucose 6-phosphate dehydrogenase
[3] = Extraction ratio in mouse liver microsomes at 1 uM up to 20 mins by LC-MS/MS analysis; type: ADME; settings: read-out: ERH
[4] = Extraction ratio in human liver microsomes at 1 uM up to 20 mins by LC-MS/MS analysis; type: ADME; settings: read-out: ERH
[5] = Plasma concentration in C57BL/6 mouse at 30 mg/kg, po measured at 2.5 hrs; type: ADME, organism-based; design: dose 30 mg/kg, route oral
In short: (§1)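 C57BL/6 mice in the OGTT study, dosed orally at 3, 10 or 30 mg/kg. Plasma concentrations are means at 2.5 h postdose, n = 8 per dose group.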

[6] = test system: Mus musculus; assay: Antidiabetic activity in C57BL/6 mouse assessed as reduction in glucose AUC level at 30 mg/kg, po by oral glucose tolerance test relative to control; type: functional; design: scale not given: the % may be the effect or the level left
In short: (§2)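 Dose–response oral glucose tolerance test in C57BL/6 mice at 3, 10 and 30 mg/kg po. Glucose AUC reduction is reported with p < 0.05 significance. Glucose min is the lowest glucose at the 2 h time point for any animal, n = 8.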

[7] = Clearance in fed CD-1 mouse at 1 mg/kg, iv as single dose; type: ADME, organism-based; design: dose 1 mg/kg, route intravenous; settings: in vivo
In short: (§3)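 Male CD-1 mice, fed, given a single 1 mg/kg iv dose as a solution in 40% PEG400/20% EtOH/40% saline (v/v). Parameters are calculated from arithmetic mean plasma concentrations, n = 3 per time point.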

[8] = Half life in fed CD-1 mouse at 1 mg/kg, iv as single dose; type: ADME, organism-based; design: dose 1 mg/kg, route intravenous; settings: in vivo; in short: as §3
[9] = AUC (infinity) in fed CD-1 mouse at 1 mg/kg, iv as single dose; type: ADME, organism-based; design: time infinity, dose 1 mg/kg, route intravenous; settings: plasma; in short: as §3
[10] = Permeability across pig LLC-PK cells; type: ADME, cell-based, Sus scrofa
[11] = Cmax in fed CD-1 mouse at 10 mg/kg, po as single dose; type: ADME, organism-based; design: dose 10 mg/kg, route oral; settings: in vivo
In short: (§4)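 Male CD-1 mice, fed, given a single 10 mg/kg oral dose as a suspension in aqueous 1% CMC/0.05% Tween 80 (w/v). Parameters are calculated from arithmetic mean plasma concentrations, n = 3 per time point.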

[12] = Solubility of the compound at pH 1.2; type: physicochemical; settings: buffer
[13] = Plasma concentration in C57BL/6 mouse at 3 mg/kg, po measured at 2.5 hrs; type: ADME, organism-based; design: dose 3 mg/kg, route oral; in short: as §1
[14] = test system: Mus musculus; assay: Antidiabetic activity in C57BL/6 mouse assessed as minimum glucose level at 30 mg/kg, po measured at 2 hrs by oral glucose tolerance test relative to control; type: functional; in short: as §2
[15] = test system: Mus musculus; assay: Antidiabetic activity in C57BL/6 mouse assessed as reduction in glucose AUC level at 3 mg/kg, po by oral glucose tolerance test relative to control; type: functional; design: scale not given: the % may be the effect or the level left; in short: as §2
[16] = Plasma concentration in C57BL/6 mouse at 10 mg/kg, po measured at 2.5 hrs; type: ADME, organism-based; design: dose 10 mg/kg, route oral; in short: as §1
[17] = Oral bioavailability in fed CD-1 mouse at 10 mg/kg as single dose; type: ADME, organism-based; settings: in vivo; in short: as §4
[18] = AUClast in fed CD-1 mouse at 10 mg/kg, po as single dose; type: ADME, organism-based; design: time 0 - last, dose 10 mg/kg, route oral; settings: plasma; in short: as §4
[19] = Solubility of the compound at pH 7.4; type: physicochemical; settings: buffer
[20] = test system: Mus musculus; assay: Antidiabetic activity in ob/ob mouse assessed as reduction in glucose excursion at 100 mg/kg, po bid for 14 days by oral glucose tolerance test; type: functional; design: scale not given: the % may be the effect or the level left
In short: (§5)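 ob/ob mice dosed orally b.i.d. at 3, 30 and 100 mg/kg for 14 days. On day 14 an OGTT is run, with fasting blood glucose read at −0.5 h and glucose excursion as AUC reduction. Significance is taken at p < 0.05.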

[21] = test system: Mus musculus; assay: Antidiabetic activity in C57BL/6 mouse assessed as reduction in glucose AUC level at 10 mg/kg, po by oral glucose tolerance test relative to control; type: functional; design: scale not given: the % may be the effect or the level left; in short: as §2
[22] = Solubility of the compound at pH 6.5; type: physicochemical; settings: buffer
[23] = AUClast in fed CD-1 mouse at 1 mg/kg, iv as single dose; type: ADME, organism-based; design: time 0 - last, dose 1 mg/kg, route intravenous; settings: plasma; in short: as §3
[24] = Volume of distribution at steady state in fed CD-1 mouse at 1 mg/kg, iv as single dose; type: ADME, organism-based; design: dose 1 mg/kg, route intravenous; settings: in vivo, read-out: Vdss; in short: as §3
[25] = test system: Mus musculus; assay: Antidiabetic activity in ob/ob mouse assessed as reduction in glucose excursion at 3 mg/kg, po bid for 14 days by oral glucose tolerance test; type: functional; design: scale not given: the % may be the effect or the level left; in short: as §5
[26] = Extraction ratio in fed CD-1 mouse at 1 mg/kg, iv as single dose; type: ADME, organism-based; design: dose 1 mg/kg, route intravenous; settings: in vivo, read-out: ERH
In short: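 Male CD-1 mice, fed, given a single 1 mg/kg iv dose in 40% PEG400/20% EtOH/40% saline (v/v). Extraction ratio is calculated from clearance using a mouse hepatic blood flow of 90 mL min−1 kg−1. Plasma concentrations are arithmetic means, n = 3 per time point.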

[27] = Plasma protein binding in mouse; type: ADME; settings: read-out: PPB (converted)
[28] = test system: Mus musculus; assay: Antidiabetic activity in ob/ob mouse assessed as reduction in glucose excursion at 30 mg/kg, po bid for 14 days by oral glucose tolerance test; type: functional; design: scale not given: the % may be the effect or the level left; in short: as §5
[29] = test system: Mus musculus; assay: Antidiabetic activity in ob/ob mouse assessed as reduction in fasting blood glucose at 3 mg/kg, po bid for 14 days by oral glucose tolerance test (reference value: 187.9 mg/dL); type: functional; settings: dose 100 mg/kg, in the assay text read “at 100 mg/kg” for “at 3 mg/kg”; in short: as §5
[30] = Fraction unbound in human plasma; type: ADME, cell-free
[31] = Tmax in fed CD-1 mouse at 10 mg/kg, po as single dose; type: ADME, organism-based; design: dose 10 mg/kg, route oral; settings: in vivo; in short: as §4
[32] = AUC (infinity) in fed CD-1 mouse at 10 mg/kg, po as single dose; type: ADME, organism-based; design: time infinity, dose 10 mg/kg, route oral; settings: plasma; in short: as §4
[33] = Plasma protein binding in human; type: ADME, cell-free; settings: read-out: PPB (converted)

## CCc1ncccc1Oc1cc(Sc2ccccn2)cnc1NC(N)=O
[1]; read-out: EC50
  EC50: 4480 nM
[2]
  EC50: 1730 nM

## CNC(=O)Nc1ncc(SC2CCN(C(=O)OC(C)(C)C)CC2)cc1Oc1cccnc1C
[1]; read-out: EC50
  EC50: 550 nM
[2]
  EC50: 132 nM
[3]
  hepatic extraction ratio at 20 min, 1 µM: 0.9
[4]
  hepatic extraction ratio at 20 min, 1 µM: 0.95

## CCOC(=O)Nc1ncc(Sc2ccccn2)cc1Oc1cccnc1CC
[1]
  EC50: Not Active
[2]
  EC50: > 50000 nM

## CCc1ncccc1Oc1cc(Sc2ccccn2)cnc1NC(=O)NCc1ccccn1
[1]; read-out: EC50
  EC50: 3990 nM
[2]
  EC50: 1620 nM

## CCc1ncccc1Oc1cc(Sc2ccccn2)cnc1NC(=O)NCCO
[1]; read-out: EC50
  EC50: 2840 nM
[2]
  EC50: 2120 nM

## CNC(=O)Nc1ncc(SCCCOC)cc1Oc1cccnc1C
[5]
  concentration at 2.5 h: 633 ng/mL
[6]
  Activity: 30.8%
[7]
  clearance: 21.5 mL/min/kg
[8]
  half-life: 2.67 h
[9]
  AUC(0-inf): 773 ng·h/mL
[10]
  permeability: permeable
[11]
  Cmax: 2320 ng/mL
[12]
  solubility: > 1000 µg/mL
[13]
  concentration at 2.5 h: 46 ng/mL
[1]; read-out: EC50
  EC50: 311 nM
[14]
  Activity: 73 mg/dL
[15]
  Activity: 8%
[16]
  concentration at 2.5 h: 178 ng/mL
[17]
  bioavailability: 67.8%
[18]
  AUC(0-t): 5030 ng·h/mL
[2]
  EC50: 182 nM
[19]
  solubility: 282 µg/mL (≈ 778 µM)
[20]
  Activity: 30.8%
[21]
  Activity: 28.6%
[22]
  solubility: 45 µg/mL (≈ 124 µM)
[23]
  AUC(0-t): 762 ng·h/mL
[24]
  Vd: 1.98 L/kg
[25]
  Activity: 18.4%
[26]
  hepatic extraction ratio: 0.239
[27]
  fraction unbound: 0.26
[28]
  Activity: 33.3%
[29]
  Activity: 125.9 mg/dL
[3]
  hepatic extraction ratio at 20 min, 1 µM: 0.34
[30]
  fraction unbound: 0.4
[31]
  Tmax: 0.5 h
[4]
  hepatic extraction ratio at 20 min, 1 µM: 0.32
[32]
  AUC(0-inf): 5240 ng·h/mL
[33]
  fraction unbound: 0.38

## CNC(=O)Nc1ncc(SC2CCOCC2)cc1Oc1cccnc1C
[1]; read-out: EC50
  EC50: 233 nM
[2]
  EC50: 336 nM
[3]
  hepatic extraction ratio at 20 min, 1 µM: 0.3
[4]
  hepatic extraction ratio at 20 min, 1 µM: 0.47

## CCc1ncccc1Oc1cc(Sc2ccccn2)cnc1NC(C)=O
[1]
  EC50: Not Active
[2]
  EC50: > 50000 nM

## CNC(=O)Nc1ncc(SC2CCN(S(C)(=O)=O)CC2)cc1Oc1cccnc1C
[1]; read-out: EC50
  EC50: 248 nM
[2]
  EC50: 195 nM
[3]
  hepatic extraction ratio at 20 min, 1 µM: 0.32
[4]
  hepatic extraction ratio at 20 min, 1 µM: 0.5

## CNC(=O)Nc1ncc(SCCCO)cc1Oc1cccnc1C
[1]; read-out: EC50
  EC50: 714 nM
[2]
  EC50: 550 nM
[3]
  hepatic extraction ratio at 20 min, 1 µM: 0.19
[4]
  hepatic extraction ratio at 20 min, 1 µM: 0.15

## CNC(=O)Nc1ncc(SC2CCN(C(C)=O)CC2)cc1Oc1cccnc1C
[1]; read-out: EC50
  EC50: 196 nM
[2]
  EC50: 111 nM
[3]
  hepatic extraction ratio at 20 min, 1 µM: 0.33
[4]
  hepatic extraction ratio at 20 min, 1 µM: 0.44

## CNC(=O)Nc1ncc(SCc2ccccn2)cc1Oc1cccnc1C
[1]; read-out: EC50
  EC50: 9300 nM
[2]
  EC50: 3090 nM

## CNC(=O)Nc1ncc(SCC2CCOCC2)cc1Oc1cccnc1C
[1]; read-out: EC50
  EC50: 436 nM
[2]
  EC50: 317 nM
[3]
  hepatic extraction ratio at 20 min, 1 µM: 0.43
[4]
  hepatic extraction ratio at 20 min, 1 µM: 0.48
